In brackets after ≈: the same amount, converted by molar mass. Activity calls are given as the source filed them. The calls are words filed in the database; no cut-off is given here.
Assays:
[1] = Solubility of the compound in DMSO; type: physicochemical
[2] = Chemical stability in aqueous solution after several weeks; type: physicochemical; conditions: buffer
Method in brief: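 Aqueous compound solutions were monitored for several weeks by UV-Vis absorbance at 220-900 nm. Linearity with concentration was checked up to 3.5 × 10^-5 mol dm-3, and spectra were recorded at 25–90 °C with reproducibility checked on cooling to 25 °C.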

[3] = system: Calf thymus DNA; assay: Binding affinity to calf thymus DNA assessed as hypochromic effect by UV-vis spectrophotometric method; type: nucleic-acid assay; conditions: Bos taurus
Method in brief: (§1)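 UV-Vis titration at room temperature in Na cacodylate buffer (I = 0.05 mol dm-3, pH 7.0). Portions of ct-DNA or polyA-polyU were added to a fixed compound concentration until saturation, with dilution correction. Polynucleotide was measured as phosphate. Ks and n were obtained by Scatchard analysis, together with the hypochromic change at the absorption maximum.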

[4] = Binding affinity to polyA-polyU (unknown origin) assessed as hypochromic effect by UV-vis spectrophotometric method; method in brief: as §1
[5] = Binding affinity to polyA-polyU (unknown origin) by UV-vis spectrophotometric method; method in brief: as §1
[6] = Growth inhibition of MDCK1 cells after 72 hrs by MTT assay; parameters: species or system Canis lupus familiaris; conditions: dog
Method in brief: (§2)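 Adherent cells (2x10^4 cells/cm3) attached overnight, then were exposed to compound for 72 h. Medium was replaced with 5 mg/cm3 MTT, formazan was dissolved in DMSO and absorbance read at 595 nm. Percent growth was taken relative to untreated control minus background. GI50 came from a variable-slope log-inhibitor fit, as mean ± SD of three independent experiments in triplicate.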

[7] = system: HeLa; assay: Growth inhibition of human HeLa cells after 72 hrs by MTT assay; type: functional; method in brief: as §2
[8] = system: Caco-2; assay: Growth inhibition of human Caco2 cells after 72 hrs by MTT assay; type: functional; conditions: Caco-2, 72 h; method in brief: as §2
[9] = system: K562; assay: Growth inhibition of human K562 cells after 72 hrs by MTT assay; type: functional; conditions: K562, 72 h
Method in brief: (§3)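 Leukemia cells (1x10^5 cells/cm3) were exposed to compound for 72 h, then MTT (5 mg/cm3) was added for 4 h. Formazan was dissolved with 10% SDS in 0.01 mol dm-3 HCl and absorbance read at 595 nm. Percent growth was taken versus untreated control minus background. GI50 came from a variable-slope fit, as mean ± SD of three independent experiments in triplicate.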

[10] = system: Raji; assay: Growth inhibition of human Raji cells after 72 hrs by MTT assay; type: functional; method in brief: as §3
[11] = system: K562; assay: Cell cycle arrest in human K562 cells assessed as accumulation at G0-G1 phase at 10^-5 mol/dm'3 after 24 hrs by propidium iodide staining-based flow cytometric method; type: functional
[12] = system: K562; assay: Cell cycle arrest in human K562 cells assessed as decrease in cell levels at S phase at 10^-5 mol/dm'3 after 24 hrs by propidium iodide staining-based flow cytometric method; type: functional
[13] = system: K562; assay: Cell cycle arrest in human K562 cells assessed as decrease in cell levels at G2-M phase at 10^-5 mol/dm'3 after 24 hrs by propidium iodide staining-based flow cytometric method; type: functional
[14] = Solubility of the compound in water; type: physicochemical
[15] = system: Calf thymus DNA; assay: Binding affinity to calf thymus DNA by UV-vis spectrophotometric method; type: nucleic-acid assay; conditions: Bos taurus; method in brief: as §1
[16] = system: Calf thymus DNA; assay: Binding affinity to calf thymus DNA assessed as change in melting temperature at 0.1 compound to ds-polynucleotide ratio by spectrophotometric method; type: nucleic-acid assay; conditions: Bos taurus
Method in brief: (§4)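 Thermal melting of ct-DNA (sonicated, filtered) or polyA-polyU in Na cacodylate buffer, I = 0.05 mol dm-3, pH 7.0, at given r = [compound]/[polynucleotide]; polynucleotide as phosphate concentration. Tm from maximum of first derivative, checked by tangent method. ΔTm = Tm(complex) − Tm(free nucleic acid), average of at least two measurements, error ±0.5 °C.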

[17] = system: Calf thymus DNA; assay: Binding affinity to calf thymus DNA assessed as change in melting temperature at 0.3 compound to ds-polynucleotide ratio by spectrophotometric method; type: nucleic-acid assay; conditions: Bos taurus; method in brief: as §4
[18] = system: Calf thymus DNA; assay: Binding affinity to calf thymus DNA assessed as change in melting temperature at 0.5 compound to ds-polynucleotide ratio by spectrophotometric method; type: nucleic-acid assay; conditions: Bos taurus; method in brief: as §4
[19] = Binding affinity to polyA-polyU (unknown origin) assessed as change in melting temperature at 0.1 compound to ds-polynucleotide ratio by spectrophotometric method; method in brief: as §4
[20] = Binding affinity to polyA-polyU (unknown origin) assessed as change in melting temperature at 0.3 compound to ds-polynucleotide ratio by spectrophotometric method; method in brief: as §4
[21] = system: Calf thymus DNA; assay: Binding affinity to calf thymus DNA minor groove at 0.1, 0.3, 0.5, 0.7 compound to ds-polynucleotide ratio by CD-spectrophotometric method; type: nucleic-acid assay; conditions: Bos taurus
Method in brief: (§5)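 Induced CD spectra were recorded in 1 cm quartz cuvettes in Na cacodylate buffer (I = 0.05 mol dm-3, pH 7.0) with ct-DNA or polyA-polyU. Compound was added at r = [compound]/[polynucleotide] = 0.1, 0.3, 0.5 and 0.7. The CD signal was followed as a function of r.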

[22] = system: Calf thymus DNA; assay: Disruption of calf thymus DNA helix at 0.1, 0.3, 0.5, 0.7 compound to ds-polynucleotide ratio by CD-spectrophotometric method; type: nucleic-acid assay; conditions: Bos taurus; method in brief: as §5
[23] = Binding affinity to polyA-polyU (unknown origin) major groove at 0.1, 0.3, 0.5, 0.7 compound to ds-polynucleotide ratio by CD-spectrophotometric method; method in brief: as §5
[24] = system: K562; assay: Cell cycle arrest in human K562 cells assessed as accumulation at sub-G0 phase at 10^-5 mol/dm'3 after 24 hrs by propidium iodide staining-based flow cytometric method; type: functional
[25] = Binding affinity to polyA-polyU (unknown origin) assessed as change in melting temperature at 0.5 compound to ds-polynucleotide ratio by spectrophotometric method; method in brief: as §4
[26] = Induction of polyA-polyU (unknown origin) intercalation at 0.1, 0.3, 0.5, 0.7 compound to ds-polynucleotide ratio by CD-spectrophotometric method; method in brief: as §5

N#Cc1ccc(OCCNc2ccnc3cc(Cl)ccc23)cc1
solubility [1]: 1000 µM (≈ 324 µg/mL) | Stability [2]: Stable | Activity [3]: 26.2% | Activity [4]: inactive | log Ks [5]: inactive | GI50 at 72 h [6]: > 100 µM | GI50 [7]: 84.4 µM | GI50 [8]: 95.3 µM | GI50 [9]: 7.2 µM | GI50 [10]: 6.2 µM | Activity [11]: Active | Activity [12]: Active | Activity [13]: Active

CC(C)CNC(=N)c1ccc2nc(-c3ccc(OCCNc4ccnc5cc(Cl)ccc45)cc3)[nH]c2c1.Cl.Cl.Cl
solubility [14]: 1000 µM | Stability [2]: Stable | Activity [3]: 32.2% | log Ks [15]: 6.51 | Activity [4]: 26% | log Ks [5]: 7.02 | ΔTm [16]: 4.31 °C | ΔTm [17]: 8.15 °C | ΔTm [18]: 8.67 °C | ΔTm [19]: 1.24 °C | ΔTm [20]: 0.75 °C | Activity [21]: Active | Activity [22]: Active | Activity [23]: Active | GI50 at 72 h [6]: 94.1 µM | GI50 [7]: > 100 µM | GI50 [8]: > 100 µM | GI50 [9]: 15.1 µM | GI50 [10]: 28.5 µM | Activity [12]: Active | Activity [13]: Active | Activity [24]: Active

N#Cc1ccc2nc(-c3ccc(Oc4ccnc5cc(Cl)ccc45)cc3)[nH]c2c1
solubility [1]: 1000 µM (≈ 397 µg/mL) | Stability [2]: Stable | Activity [21]: Active | GI50 at 72 h [6]: 93.1 µM | GI50 [7]: > 100 µM | GI50 [8]: > 100 µM | GI50 [9]: > 100 µM | GI50 [10]: > 100 µM

Cl.Cl.Cl.N=C(NC1CCCC1)c1ccc(Oc2ccnc3cc(Cl)ccc23)cc1
solubility [14]: 1000 µM | Stability [2]: Stable | ΔTm [16]: 1.35 °C | ΔTm [17]: 1.43 °C | ΔTm [18]: 1.51 °C | ΔTm [19]: 0.64 °C | ΔTm [20]: 0.65 °C | ΔTm [25]: 0.28 °C | GI50 at 72 h [6]: 35 µM | GI50 [7]: 48.6 µM | GI50 [8]: 13.5 µM | GI50 [9]: 18.8 µM | GI50 [10]: 19.7 µM | Activity [11]: Active | Activity [12]: Active | Activity [13]: Active

Cl.Cl.Cl.Clc1ccc2c(NCCOc3ccc(-c4nc5ccc(C6=NCCN6)cc5[nH]4)cc3)ccnc2c1
solubility [14]: 1000 µM | Stability [2]: Stable | Activity [3]: 21.6 to 26% | Activity [4]: 37.7% | log Ks [5]: 6.71 | ΔTm [16]: 5.75 °C | ΔTm [19]: 4.62 °C | ΔTm [20]: 5.16 °C | ΔTm [25]: 8.86 to 33.5 °C | Activity [21]: Active | Activity [22]: Active | Activity [23]: Active | GI50 at 72 h [6]: > 100 µM | GI50 [7]: > 100 µM | GI50 [8]: 117 µM | GI50 [9]: 8.6 µM | GI50 [10]: 27.5 µM | Activity [12]: Active | Activity [24]: Active

Cl.Cl.Cl.N=C(NC1CCCC1)c1ccc2nc(-c3ccc(OCCNc4ccnc5cc(Cl)ccc45)cc3)[nH]c2c1
solubility [14]: 1000 µM | Stability [2]: Stable | Activity [3]: 24.4% | log Ks [15]: 6.29 | Activity [4]: 49.7% | log Ks [5]: 6.81 | ΔTm [16]: 3.71 °C | ΔTm [17]: 7.8 °C | ΔTm [18]: 7.8 °C | ΔTm [19]: 3.02 °C | ΔTm [20]: 1.14 °C | ΔTm [25]: 4.67 to 35.4 °C | Activity [21]: Active | Activity [22]: Active | Activity [23]: Active | GI50 at 72 h [6]: 99.2 µM | GI50 [7]: > 100 µM | GI50 [8]: > 100 µM | GI50 [9]: 11.4 µM | GI50 [10]: 17.1 µM | Activity [12]: Active

CC(C)CNC(=N)c1ccc(Oc2ccnc3cc(Cl)ccc23)cc1.Cl.Cl.Cl
solubility [14]: 1000 µM | Stability [2]: Stable | ΔTm [16]: 1.91 °C | ΔTm [17]: 1.97 °C | ΔTm [18]: 1.85 °C | ΔTm [19]: -0.71 °C | ΔTm [20]: -0.8 °C | ΔTm [25]: -0.44 °C | GI50 at 72 h [6]: 30.3 µM | GI50 [7]: 52.3 µM | GI50 [8]: 71.9 µM | GI50 [9]: 16.9 µM | GI50 [10]: 25.5 µM | Activity [11]: Active | Activity [12]: Active | Activity [13]: Active

N#Cc1ccc2nc(-c3ccc(OCCNc4ccnc5cc(Cl)ccc45)cc3)[nH]c2c1
solubility [1]: 1000 µM (≈ 440 µg/mL) | Stability [2]: Stable | ΔTm [16]: 3.96 °C | ΔTm [17]: 2.58 °C | ΔTm [18]: 2.6 °C | Activity [21]: Active | Activity [22]: Active | GI50 at 72 h [6]: 22.1 µM | GI50 [7]: 56.6 µM | GI50 [8]: 28.3 µM | GI50 [9]: 7.8 µM | GI50 [10]: 5.2 µM

N#Cc1ccc(Oc2ccnc3cc(Cl)ccc23)cc1
solubility [1]: 1000 µM (≈ 281 µg/mL) | Stability [2]: Stable | GI50 at 72 h [6]: 88.5 µM | GI50 [7]: > 100 µM | GI50 [8]: > 100 µM | GI50 [9]: 86.7 µM | GI50 [10]: 91.4 µM

Cl.Cl.Cl.N=C(N)c1ccc2nc(-c3ccc(Oc4ccnc5cc(Cl)ccc45)cc3)[nH]c2c1
solubility [14]: 1000 µM | Stability [2]: Stable | Activity [3]: 79.8% | log Ks [15]: 6.83 | Activity [4]: 6.9% | log Ks [5]: 6.43 | ΔTm [16]: 2.07 °C | ΔTm [17]: 2.84 °C | ΔTm [18]: 2.9 °C | ΔTm [19]: 2.98 °C | ΔTm [20]: 0.72 °C | ΔTm [25]: 0.21 °C | Activity [21]: Active | Activity [26]: Active | GI50 at 72 h [6]: > 100 µM | GI50 [7]: > 100 µM | GI50 [8]: 82.9 µM | GI50 [9]: > 100 µM | GI50 [10]: 111 µM
